This note sets out measurements from ChEMBL document CHEMBL1166014, “Targeting efflux pumps-In vitro investigations with acridone derivatives and identification of a lead molecule for MDR modulation” (Bioorg Med Chem, 2010).

The target of experiment [1] is T1, Multidrug resistance protein CDR2 (Candida albicans (strain SC5314 / ATCC MYA-2876) (Yeast)) (UniProt P78595).
T1 sequence (whole entry): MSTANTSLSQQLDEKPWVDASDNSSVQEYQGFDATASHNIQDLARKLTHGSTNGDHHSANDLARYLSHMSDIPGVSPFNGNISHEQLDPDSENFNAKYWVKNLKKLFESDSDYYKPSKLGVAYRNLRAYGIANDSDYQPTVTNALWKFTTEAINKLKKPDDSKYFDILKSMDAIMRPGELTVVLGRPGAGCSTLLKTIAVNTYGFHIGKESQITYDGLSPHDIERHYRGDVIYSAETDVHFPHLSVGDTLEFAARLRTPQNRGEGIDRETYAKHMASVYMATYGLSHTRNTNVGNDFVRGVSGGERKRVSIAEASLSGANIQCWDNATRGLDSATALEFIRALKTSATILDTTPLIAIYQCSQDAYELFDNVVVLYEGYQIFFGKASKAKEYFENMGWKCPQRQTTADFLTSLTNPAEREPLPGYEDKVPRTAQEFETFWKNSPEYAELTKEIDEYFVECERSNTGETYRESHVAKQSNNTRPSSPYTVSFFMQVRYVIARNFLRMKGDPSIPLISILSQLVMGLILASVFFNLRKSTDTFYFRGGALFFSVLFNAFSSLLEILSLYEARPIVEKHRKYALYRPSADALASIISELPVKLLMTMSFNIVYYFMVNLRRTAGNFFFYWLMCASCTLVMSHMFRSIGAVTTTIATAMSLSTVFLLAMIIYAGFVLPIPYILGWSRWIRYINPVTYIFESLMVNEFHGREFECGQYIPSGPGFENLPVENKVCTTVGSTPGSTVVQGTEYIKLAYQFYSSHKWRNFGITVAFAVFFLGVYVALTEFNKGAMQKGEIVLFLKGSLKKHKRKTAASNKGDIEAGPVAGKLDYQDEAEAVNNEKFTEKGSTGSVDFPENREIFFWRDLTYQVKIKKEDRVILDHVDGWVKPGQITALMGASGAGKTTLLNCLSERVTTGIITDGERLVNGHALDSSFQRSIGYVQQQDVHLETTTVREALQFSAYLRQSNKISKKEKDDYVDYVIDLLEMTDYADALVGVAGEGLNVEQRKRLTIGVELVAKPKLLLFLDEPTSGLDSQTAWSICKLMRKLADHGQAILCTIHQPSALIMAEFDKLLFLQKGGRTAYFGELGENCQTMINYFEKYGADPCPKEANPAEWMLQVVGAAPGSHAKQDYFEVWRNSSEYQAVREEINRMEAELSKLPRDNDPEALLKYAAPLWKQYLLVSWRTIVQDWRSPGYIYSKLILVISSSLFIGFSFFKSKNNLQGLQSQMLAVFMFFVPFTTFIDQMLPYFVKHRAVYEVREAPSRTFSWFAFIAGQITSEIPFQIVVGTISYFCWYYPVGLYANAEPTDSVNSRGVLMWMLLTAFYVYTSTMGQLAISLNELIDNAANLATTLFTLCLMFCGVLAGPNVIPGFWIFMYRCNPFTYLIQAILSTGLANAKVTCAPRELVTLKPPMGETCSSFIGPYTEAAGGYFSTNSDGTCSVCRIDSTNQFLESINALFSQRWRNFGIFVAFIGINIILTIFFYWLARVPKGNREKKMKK
Kind of experiment: Modulation of CDR2-mediated rhodamine 6G accumulation in Candida albicans CAI4 assessed as increase in R6G influx at 800 ug/ml after 180 mins by spectrofluorimetry. The essentials: (§1)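 C. albicans CAI4 secondary culture (YEPD, 30 °C, ~5 h) washed in PBS, 2% suspension in PBS with 2 mM 2-deoxyglucose rocked 2 h; compound added at 800 µg/ml (MeOH/DMSO 1:1 solvent control), then R6G; aliquots over 0–180 min centrifuged, R6G left in supernatant measured as OD527.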

For experiment [2], the system named is Candida albicans. In words: Antifungal activity at Candida albicans CAI4 assessed as reduction in colony formation at 0.9 mg/ml after 48 hrs by spot assay. In kind it is functional, organism-based. The essentials: (§2)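 Spot assay on YEPD-agar plates containing compound (with Congo red or calcofluor white where applicable); solvent (MeOH/DMSO 1:1) and YEPD-only control plates; CAI4 primary culture 16 h, secondary 5 h at 30 °C from 4% inoculum, diluted in 0.9% saline; 10⁵ to 10⁰ cells spotted; 30 °C 48 h, growth scored.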

Experiment [3] has as its target T1, Multidrug resistance protein CDR2 (Candida albicans (strain SC5314 / ATCC MYA-2876) (Yeast)). Kind of experiment: Inhibition of CDR2-mediated efflux of rhodamine 6G in Candida albicans CAI4 at 800 ug/ml up to 60 mins by spectrofluorimetry in presence of 2 mM 2-deoxyglucose treated for 2 hrs before compound addition. The essentials: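 C. albicans CAI4 secondary culture (YEPD, 30 °C, ~5 h) washed in PBS, 2% cell suspension de-energised with 2 mM 2-deoxyglucose on rocker 2 h; R6G loaded, cells pelleted, washed, resuspended in PBS with or without 2% glucose; compound at 800 µg/ml with MeOH/DMSO 1:1 solvent control; supernatant R6G fluorescence read (ex 529, em 553 nm) over time.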

Experiment [4] can be described thus: Binding affinity to P-gp at 5 uM after 30 mins by spectrophotometry. The method in brief:
(§3)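 P-gp vesicles from DC-3F/ADX MDR cells; basal MgATP hydrolysis measured by PK/LDH-coupled NADH oxidation (PEP, NADH), with non-specific ATPase inhibitor; vesicles 5 min at 37 °C, compound added (final 0.05, 0.5, 5 µM) 5 min, MgATP then 20 min at 37 °C; A340 read twice 20 min apart; triplicate; verapamil, vinblastine, progesterone references.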

Experiment [5] deals with T1, Multidrug resistance protein CDR2 (Candida albicans (strain SC5314 / ATCC MYA-2876) (Yeast)). In words: Modulation of CDR2-mediated rhodamine 6G accumulation in Candida albicans CAI4 assessed as inhibition of fungal growth at 800 ug/ml after 48 hrs by spot assay. The method in brief: (§4)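 Spot assay: CAI4 grown in YEPD at 30 °C (16 h primary, 5 h secondary), diluted in 0.9% saline and spotted as 10⁵–10⁰ cells on YEPD agar containing compound plus R6G; solvent (MeOH/DMSO 1:1) and YEPD-only control plates; growth scored after 48 h at 30 °C.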

The test system of experiment [6] is Candida albicans. In words: Antifungal activity at Candida albicans CAI4 assessed as inhibition of fungal growth at 1 mg/ml after 48 hrs by spot assay. In kind it is functional, organism-based. The essentials:
as §2

A short description of experiment [7]: Binding affinity to P-gp assessed as increase in basal protein activity at 0.5 uM after 30 mins by spectrophotometry. The method in brief:
as §3

A short description of experiment [8]: Binding affinity to P-gp at 0.05 uM after 30 mins by spectrophotometry. The method in brief:
as §3

A short description of experiment [9]: Binding affinity to P-gp at 0.5 uM after 30 mins by spectrophotometry. The essentials:
as §3

For experiment [10], the target named is Multidrug resistance protein CDR1 (Candida albicans) (UniProt P43071). Kind of experiment: Modulation of CDR1-mediated rhodamine 6G accumulation in Candida albicans CAI4 assessed as increase in R6G influx at 800 ug/ml after 180 mins by spectrofluorimetry. The method in brief:
as §1

Experiment [11] has the same target. Kind of experiment: Modulation of CDR1-mediated rhodamine 6G accumulation in Candida albicans CAI4 assessed as inhibition of fungal growth at 800 ug/ml after 48 hrs by spot assay. The method in brief:
as §4

Active and inactive are the calls of the source. The calls are words filed in the database; no cut-off is given here.

Sequence of Multidrug resistance protein CDR1 (Candida albicans) (P43071 whole entry, looked up): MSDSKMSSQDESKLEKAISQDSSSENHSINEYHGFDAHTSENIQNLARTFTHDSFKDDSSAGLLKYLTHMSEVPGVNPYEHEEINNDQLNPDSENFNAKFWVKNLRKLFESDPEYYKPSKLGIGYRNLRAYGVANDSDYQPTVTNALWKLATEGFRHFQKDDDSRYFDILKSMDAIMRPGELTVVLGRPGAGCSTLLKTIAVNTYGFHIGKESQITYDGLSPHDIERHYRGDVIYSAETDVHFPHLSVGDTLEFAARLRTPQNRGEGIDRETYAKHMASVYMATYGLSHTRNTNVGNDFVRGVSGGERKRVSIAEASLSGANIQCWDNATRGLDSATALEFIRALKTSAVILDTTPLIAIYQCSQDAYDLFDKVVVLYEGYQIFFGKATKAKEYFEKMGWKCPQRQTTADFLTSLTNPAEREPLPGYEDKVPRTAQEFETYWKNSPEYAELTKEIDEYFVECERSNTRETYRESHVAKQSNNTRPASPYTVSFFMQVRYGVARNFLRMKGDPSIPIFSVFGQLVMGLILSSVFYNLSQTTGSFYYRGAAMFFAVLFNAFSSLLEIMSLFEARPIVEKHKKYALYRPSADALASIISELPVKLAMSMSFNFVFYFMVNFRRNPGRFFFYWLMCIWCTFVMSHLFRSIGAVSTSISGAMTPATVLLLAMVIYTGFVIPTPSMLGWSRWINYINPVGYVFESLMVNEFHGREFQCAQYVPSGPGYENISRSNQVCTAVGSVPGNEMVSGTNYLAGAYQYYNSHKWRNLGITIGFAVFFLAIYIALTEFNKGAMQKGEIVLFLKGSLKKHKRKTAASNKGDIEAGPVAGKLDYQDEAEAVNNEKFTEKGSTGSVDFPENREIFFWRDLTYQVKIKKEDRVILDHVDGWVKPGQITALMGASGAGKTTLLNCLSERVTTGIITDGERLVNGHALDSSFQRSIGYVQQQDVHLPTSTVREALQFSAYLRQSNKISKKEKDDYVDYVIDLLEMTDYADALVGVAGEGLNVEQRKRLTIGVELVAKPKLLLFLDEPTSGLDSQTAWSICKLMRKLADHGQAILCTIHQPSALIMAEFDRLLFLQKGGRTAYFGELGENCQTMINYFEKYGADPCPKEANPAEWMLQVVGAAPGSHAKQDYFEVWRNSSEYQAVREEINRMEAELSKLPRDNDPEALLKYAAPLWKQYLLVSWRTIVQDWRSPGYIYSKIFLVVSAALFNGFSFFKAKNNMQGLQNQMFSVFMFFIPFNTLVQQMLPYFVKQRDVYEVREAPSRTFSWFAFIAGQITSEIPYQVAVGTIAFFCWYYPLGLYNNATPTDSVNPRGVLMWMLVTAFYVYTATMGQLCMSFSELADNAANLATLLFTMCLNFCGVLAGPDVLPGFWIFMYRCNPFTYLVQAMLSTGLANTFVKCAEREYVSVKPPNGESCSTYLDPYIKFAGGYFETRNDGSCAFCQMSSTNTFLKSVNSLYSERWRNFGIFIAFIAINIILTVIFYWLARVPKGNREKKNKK

On to `O=C(O)c1cccc2c(=O)c3ccccc3n(CC(O)CN3CCCC3)c12` (stereo unspecified), for which the inhibition result (in experiment [1]; with Candida albicans [2]; in experiment [3]; in [5]; in experiment [10]; in experiment [11]) was “Active” each time. The RBA in experiment [4] amounted to 2; in experiment [8] it was 1.6; in experiment [9], 1.85. Besides, the inhibition entry with Candida albicans [6] is “inactive”. Further, the Activity in experiment [7] came out at 85%.
